Results: ChEMBL document CHEMBL5661981 (PLoS One, 2011)
Blank lines part the entries; values can stand above or below the compound they belong to. The source made the active and inactive calls. No cut-off for these calls is given here.

Experiments:
SK-OV-3 [1] = assay: Antitumor activity against human SK-OV-3 cells over expressing ErbB2 xenografted in nude mouse assessed as reduction in growth at 50 mg/kg, po administered twice daily for 28 days; format: functional, organism-based; conditions: time 28.0 day
Calu-3 [2] = assay: Antitumor activity against human Calu-3 cells over expressing ErbB2 xenografted in nude mouse assessed as reduction in growth at 50 mg/kg, po administered twice daily for 28 days; format: functional, organism-based; conditions: time 28.0 day
NIH3T3 = assay: Antiproliferative activity against mouse NIH3T3 cells harboring EGFR T790M/L858R double mutant assessed as reduction in cell viability after 72 hrs by SRB assay; format: functional, cell-based; conditions: dose 0.19-6.25 µM
In short: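 Parental NIH3T3 and laboratory-built NIH3T3 overexpressing EGFR T790M/L858R treated with indicated concentrations for 72 h; viability by sulforhodamine B; IC50 from three independent experiments.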

NCI-H1975 = assay: Antiproliferative activity against human NCI-H1975 cells harboring EGFR T790M/L858R double mutant assessed as reduction in cell viability after 72 hrs by SRB assay; format: functional, cell-based; conditions: dose 0.19-6.25 µM
In short: (§1)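 Cell lines from ATCC; exposed to indicated concentrations for 72 h and growth read by sulforhodamine B (SRB) assay; IC50 values derived.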

MDA-MB-468 = assay: Antiproliferative activity against human MDA-MB-468 cells assessed as reduction in cell viability after 72 hrs by SRB assay; format: functional, cell-based; conditions: MDA-MB-468, 72 h; in short: as §1
A549 [3] = assay: Antiproliferative activity against human A549 cells assessed as reduction in cell viability after 72 hrs by SRB assay; format: functional, cell-based; conditions: A549, 72 h; in short: as §1
NCI-H23 = assay: Antiproliferative activity against human NCI-H23 cells assessed as reduction in cell viability after 72 hrs by SRB assay; format: functional, cell-based; conditions: NCI-H23, 72 h; in short: as §1
SK-OV-3 [4] = assay: Antiproliferative activity against human SK-OV-3 cells assessed as reduction in cell viability after 72 hrs by SRB assay; format: functional, cell-based; conditions: SK-OV-3, 72 h; in short: as §1
SK-OV-3 [5] = assay: Antiproliferative activity against human SK-OV-3 cells assessed as decrease in number of colony formation at 0.1 to 5 uM after 1 to 2 weeks by microscope analysis; format: functional, cell-based; conditions: dose 0.1-5 µM, time 1-2 weeks
In short: (§2)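 Cells at 8000/mL exposed to drug in 1 mL 0.3% basal medium Eagle's agar with 10% FBS; kept 2 weeks at 37°C, 5% CO2. Average colony number counted and colonies photographed; mean of triplicate samples, SE bars, Student's test.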

A549 [6] = assay: Antiproliferative activity against human A549 cells assessed as decrease in number of colony formation at 0.1 to 5 uM after 1 to 2 weeks by microscope analysis; format: functional, cell-based; conditions: dose 0.1-5 µM, time 1-2 weeks; in short: as §2
SK-OV-3 [7] = assay: Antiproliferative activity against human SK-OV-3 cells transfected with ErbB2 siRNA assessed as reduction in cell viability at 1.25 to 6.25 uM after 72 hrs by SRB assay; format: functional, cell-based; conditions: dose 1.25-6.25 µM
In short: (§3)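 SK-OV-3 cells transfected with siRNA (final 50 nmol/L; one ErbB2 pair, two independent EGFR pairs, plus control siRNA) using oligofectamine; drug added 48 h after transfection, growth measured by SRB. Three independent experiments; significance by t test.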

SK-OV-3 [8] = assay: Antiproliferative activity against human SK-OV-3 cells transfected with EGFR siRNA assessed as reduction in cell viability at 1.25 to 6.25 uM after 72 hrs by SRB assay; format: functional, cell-based; conditions: dose 1.25-6.25 µM; in short: as §3
SK-OV-3 [9] = assay: Antitumor activity against human SK-OV-3 cells over expressing ErbB2 xenografted in nude mouse assessed as reduction in growth at 25 to 100 mg/kg, po administered twice daily for 28 days; format: functional, organism-based; conditions: dose 25-100 mg/kg, time 28.0 day
SK-OV-3 [10] = assay: Antitumor activity against human SK-OV-3 cells over expressing ErbB2 xenografted in nude mouse assessed as reduction in growth at 25 to 100 mg/kg, po administered twice daily for 7 days relative to control; format: functional; parameters: scale not given: the % may be the effect or the level left; conditions: dose 25-100 mg/kg, time 7 day
Calu-3 [11] = assay: Antitumor activity against human Calu-3 cells over expressing ErbB2 xenografted in nude mouse assessed as reduction in growth at 25 to 100 mg/kg, po administered twice daily for 21 days; format: functional, organism-based; conditions: dose 25-100 mg/kg, time 21.0 day
HO-8910 = assay: Antitumor activity against human HO-8910 cells xenografted in nude mouse assessed as reduction in growth at 25 to 100 mg/kg, po administered twice daily for 21 days; format: functional, organism-based; conditions: dose 25-100 mg/kg, time 21.0 day
A549 [12] = assay: Antitumor activity against human A549 cells xenografted in nude mouse assessed as reduction in growth at 25 to 100 mg/kg, po administered twice daily for 32 days; format: functional, organism-based; conditions: dose 25-100 mg/kg, time 32.0 day
[13] = Toxicity in nude mouse xenografted with human SK-OV-3 cells over expressing ErbB2 assessed as effect on body weight at 25 to 100 mg/kg, po administered twice daily for 28 days; format: organism-based; conditions: in vivo, 672 h, dose 25-100 mg/kg, time 28 day
Mus musculus [14] = assay: In vivo inhibition of EGFR phosphorylation in human SK-OV-3 cells over expressing ErbB2 xenografted in nude mouse at 100 mg/kg, po measured after 2 to 24 hrs by Western blot analysis; format: functional, organism-based; conditions: time lower 2.0 hrs, time upper […]
In short: (§4)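 Nude mice bearing established SK-OV-3 tumors (~200 mm3) given a single 100 mg/kg dose; tumor extracts collected at indicated times and EGFR and ErbB2 phosphorylation assessed by immunoblotting.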

Mus musculus [15] = assay: In vivo inhibition of ErbB2 phosphorylation in human SK-OV-3 cells over expressing ErbB2 xenografted in nude mouse at 100 mg/kg, po measured after 2 to 24 hrs by Western blot analysis; format: functional, organism-based; conditions: time lower 2.0 hrs, time upper […]; in short: as §4
Mus musculus [16] = assay: Antitumor activity against FVB-2/Nneu transgenic mouse breast cancer model assessed as reduction in tumor growth at 25 to 100 mg/kg, po administered twice daily for 21 days; format: functional, organism-based; conditions: dose 25-100 mg/kg, time 21.0 day
Mus musculus [17] = assay: Antitumor activity against FVB-2/Nneu transgenic mouse breast cancer model assessed as reduction in tumor growth at 25 to 100 mg/kg, po administered twice daily for 11 days relative to control; format: functional; parameters: scale not given: the % may be the effect or the level left; conditions: dose 25-100 mg/kg, time 11 day
[18] = Toxicity in FVB-2/Nneu transgenic mouse breast cancer model assessed as decrease in body weight at 25 to 100 mg/kg, po administered twice daily for 21 days relative to control; format: organism-based; parameters: scale not given: the % may be the effect or the level left; conditions: in vivo, 504 h, dose 25-100 mg/kg, time 21 day
[19] = tested on: Epidermal growth factor receptor (Homo sapiens), P00533 [L858R,T790M]; conditions: NIH3T3, dose 1-100 nM, time 6.0 hrs
[20] = tested on: Epidermal growth factor receptor (Homo sapiens), P00533 [L858R,T790M]; conditions: NCI-H1975, dose 10-100 nM, time 4.25 hrs
[21] = tested on: Epidermal growth factor receptor (Homo sapiens), P00533 [L858R,T790M]; conditions: NCI-H1975, dose 10-100 nM, time 4.25 hrs; remark: listed apart in the source
[22] = tested on: Epidermal growth factor receptor (Homo sapiens), P00533 [L858R,T790M]; conditions: NCI-H1975, dose 10-100 nM, time 4.25 hrs; remark: listed apart in the source

Sequence of Epidermal growth factor receptor (Homo sapiens), P00533 [L858R,T790M] (P00533 whole entry T790M/L858R, looked up): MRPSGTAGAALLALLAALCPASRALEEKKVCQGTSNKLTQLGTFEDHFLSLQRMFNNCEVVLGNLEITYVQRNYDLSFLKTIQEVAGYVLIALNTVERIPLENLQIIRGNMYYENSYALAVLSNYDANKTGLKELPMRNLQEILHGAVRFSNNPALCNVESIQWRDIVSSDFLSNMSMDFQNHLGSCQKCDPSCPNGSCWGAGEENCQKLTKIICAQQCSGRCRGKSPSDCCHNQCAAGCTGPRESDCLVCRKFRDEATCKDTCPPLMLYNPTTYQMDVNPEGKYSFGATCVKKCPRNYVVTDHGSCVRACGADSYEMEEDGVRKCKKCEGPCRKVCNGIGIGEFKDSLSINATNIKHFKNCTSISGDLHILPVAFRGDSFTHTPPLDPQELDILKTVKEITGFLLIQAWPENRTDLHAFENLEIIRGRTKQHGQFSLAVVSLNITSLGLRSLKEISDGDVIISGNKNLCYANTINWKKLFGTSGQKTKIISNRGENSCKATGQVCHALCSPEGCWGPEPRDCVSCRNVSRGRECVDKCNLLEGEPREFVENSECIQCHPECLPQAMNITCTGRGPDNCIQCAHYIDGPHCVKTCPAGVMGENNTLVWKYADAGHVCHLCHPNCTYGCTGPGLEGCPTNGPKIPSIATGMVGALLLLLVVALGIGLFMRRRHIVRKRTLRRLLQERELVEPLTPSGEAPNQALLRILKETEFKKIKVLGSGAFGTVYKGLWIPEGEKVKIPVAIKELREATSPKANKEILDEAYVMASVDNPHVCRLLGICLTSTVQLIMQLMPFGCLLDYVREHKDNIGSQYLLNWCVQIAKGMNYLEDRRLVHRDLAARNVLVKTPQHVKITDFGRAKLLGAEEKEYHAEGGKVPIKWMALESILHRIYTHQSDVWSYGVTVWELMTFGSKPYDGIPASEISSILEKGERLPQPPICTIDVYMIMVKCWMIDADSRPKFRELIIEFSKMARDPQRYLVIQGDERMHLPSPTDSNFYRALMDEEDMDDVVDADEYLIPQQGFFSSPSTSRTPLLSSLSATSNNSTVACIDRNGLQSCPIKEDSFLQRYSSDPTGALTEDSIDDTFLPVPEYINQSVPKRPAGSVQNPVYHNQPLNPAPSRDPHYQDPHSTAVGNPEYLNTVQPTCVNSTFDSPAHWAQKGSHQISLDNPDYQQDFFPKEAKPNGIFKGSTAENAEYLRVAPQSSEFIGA

SMILES: CS(=O)(=O)CCNCc1ccc(-c2ccc3ncnc(Nc4ccc(OCc5cccc(F)c5)c(Cl)c4)c3c2)o1
- Activity (SK-OV-3 [1]): Active
- Activity (Calu-3 [2]): Active

- IC50 (MDA-MB-468): 6.2 µM
- IC50 (A549 [3]): 6.2 µM
- IC50 (NCI-H23): 6.2 µM
- IC50 (SK-OV-3 [4]): 6.2 µM
- inhibition [19]: Active
- inhibition [20]: Dose-Dependent Effect
- inhibition [21]: Dose-Dependent Effect
- inhibition [22]: Dose-Dependent Effect
SMILES: C=CC(=O)Nc1ccc2ncnc(Nc3ccc(OCc4cccc(F)c4)c(Cl)c3)c2c1 [ALLITINIB]
- Activity (NIH3T3): Dose-Dependent Effect
- inhibition (NCI-H1975): Dose-Dependent Effect
- Activity (SK-OV-3 [5]): Active
- Activity (A549 [6]): Active
- Activity (SK-OV-3 [7]): inactive
- Activity (SK-OV-3 [8]): Active
- Activity (SK-OV-3 [9]): Active
- Activity (SK-OV-3 [10]): ~100%
- Activity (Calu-3 [11]): Active
- Activity (HO-8910): Active
- Activity (A549 [12]): Active
- Activity [13]: Non-Toxic
- inhibition (Mus musculus [14]): Active
- inhibition (Mus musculus [15]): Active
- Activity (Mus musculus [16]): Active
- Activity (Mus musculus [17]): ~100%
- Activity [18]: < 20%
